Several values for one entry are separate records, joined by “and”; a condition that tells them apart may be missing. Equal values may be shown once.
System: Fibroblast
Experiment: Multiplex assay against human fibroblast
Format: toxicity, cell-based
Procedure, shortened: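 Hoechst33342, BioTracker Green Microtubule Cytoskeleton Dye, MitoTracker Red and Annexin V Alexa Fluor 680 were added to live cells at seeding, and imaging on a CQ1 microscope at 37°C and 5% CO2 followed compound addition. Gating by CellPathfinder machine learning separated cells into Hoechst high-intensity objects or normal cells, then normal cells into healthy, pyknosed or fragmented nuclei, then pyknosed cells into mitotic or apoptotic. Per cents of healthy-nucleus cells are reported for the tubulin, mitochondrial-mass and membrane-permeability phenotypes.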

[1] = 12 h, 10 µM, compound concentration 10 uM, replicate 1
[2] = 12 h, 10 µM, compound concentration 10 uM, replicate 2
[3] = 24 h, 10 µM, compound concentration 10 uM, replicate 1
[4] = 24 h, 10 µM, compound concentration 10 uM, replicate 2
[5] = 12 h, 1 µM, compound concentration 1 uM, replicate 1
[6] = 12 h, 1 µM, compound concentration 1 uM, replicate 2
[7] = 24 h, 1 µM, compound concentration 1 uM, replicate 1
[8] = 24 h, 1 µM, compound concentration 1 uM, replicate 2

**Q.** For `CN(c1ccccc1CNc1nc(Nc2ccc3c(c2)CC(=O)N3)ncc1C(F)(F)F)S(C)(=O)=O`, which “Population Apoptotic (%)” value [1] is on record?
**A.** 77% and 66%

**Q.** What about the “Population Fragmented Nuclei (%)” value [1] of the same compound?
**A.** 25% and 30%

**Q.** What about the “Population Healthy Nuclei (%)” value [1] of the same compound?
**A.** 60% and 55%

**Q.** And the “Population Hoechst High Intensity Objects (%)” value [1]?
**A.** 16% and 14%

**Q.** What about the “Population Mitotic Cells (%)” value [1] of the same compound?
**A.** 22% and 33%

**Q.** And the “Population Normal (%)” value [1]?
**A.** 83% and 85%

**Q.** And the “Population Pyknosed Nuclei (%)” value [1]?
**A.** 13% and 14%

**Q.** What about the “Total Cell Count” value [1] of the same compound?
**A.** 189 and 148

**Q.** And the “Population Fragmented Nuclei (%)” value [2]?
**A.** 56% and 49%

**Q.** And the “Population Healthy Nuclei (%)” value [2]?
**A.** 38% and 25%

**Q.** And the “Population Hoechst High Intensity Objects (%)” value [2]?
**A.** 39% and 31%

**Q.** What about the “Population Mitochondria Different-Phenotype (%)” value [2] of the same compound?
**A.** 5% and 14%

**Q.** And the “Population Mitotic Cells (%)” value [2]?
**A.** 100% and 64%

**Q.** And the “Population Normal (%)” value [2]?
**A.** 60% and 68%

**Q.** And the “Total Cell Count” value [2]?
**A.** 83 and 80

**Q.** And the “Population Apoptotic (%)” value [3]?
**A.** 70% and 91%

**Q.** What about the “Population Fragmented Nuclei (%)” value [3] of the same compound?
**A.** 26% and 36%

**Q.** What about the “Population Healthy Nuclei (%)” value [3] of the same compound?
**A.** 55% and 54%

**Q.** And the “Population Hoechst High Intensity Objects (%)” value [3]?
**A.** 14% and 18%

**Q.** And the “Population Membrane Permeable-Phenotype (%)” value [3]?
**A.** 11%

**Q.** And the “Population Normal (%)” value [3]?
**A.** 85% and 81%

**Q.** And the “Population Pyknosed Nuclei (%)” value [3]?
**A.** 18% and 9%

**Q.** And the “Total Cell Count” value [3]?
**A.** 176 and 163

**Q.** And the “Population Fragmented Nuclei (%)” value [4]?
**A.** 43% and 49%

**Q.** And the “Population Healthy Nuclei (%)” value [4]?
**A.** 47% and 28%

**Q.** What about the “Population Hoechst High Intensity Objects (%)” value [4] of the same compound?
**A.** 36% and 30%

**Q.** What about the “Population Membrane Permeable-Phenotype (%)” value [4] of the same compound?
**A.** 18% and 20%

**Q.** What about the “Population Mitochondria Different-Phenotype (%)” value [4] of the same compound?
**A.** 13% and 26%

**Q.** What about the “Population Normal (%)” value [4] of the same compound?
**A.** 63% and 69%

**Q.** And the “Population Pyknosed Nuclei (%)” value [4]?
**A.** 8% and 22%

**Q.** And the “Total Cell Count” value [4]?
**A.** 73 and 76

**Q.** What does the source list for `C=CC(=O)Nc1cccc(Sc2nc(Nc3ccc(N4CCN(C)CC4)cc3)ncc2Cl)c1`?
**A.** Population Apoptotic (%) [5]: 35%; Population Fragmented Nuclei (%) [5]: 28%; Population Healthy Nuclei (%) [5]: 17%; Population Hoechst High Intensity Objects (%) [5]: 13%; Population Membrane Permeable-Phenotype (%) [5]: 5%; Population Mitochondria Different-Phenotype (%) [5]: 50%; Population Mitotic Cells (%) [5]: 65%; Population Normal (%) [5]: 86%; Population Pyknosed Nuclei (%) [5]: 53%; Population Tubulin-Different-Phenotype (%) [5]: 50%; Total Cell Count [5]: 130; Population Apoptotic (%) [6]: 69%; Population Fragmented Nuclei (%) [6]: 48%; Population Healthy Nuclei (%) [6]: 6%; Population Hoechst High Intensity Objects (%) [6]: 20%; Population Membrane Permeable-Phenotype (%) [6]: 0%; Population Mitochondria Different-Phenotype (%) [6]: 33%; Population Mitotic Cells (%) [6]: 30%; Population Normal (%) [6]: 79%; Population Pyknosed Nuclei (%) [6]: 46%; Population Tubulin-Different-Phenotype (%) [6]: 66%; Total Cell Count [6]: 63; Population Apoptotic (%) [1]: 79%; Population Fragmented Nuclei (%) [1]: 34%; Population Healthy Nuclei (%) [1]: 49%; Population Hoechst High Intensity Objects (%) [1]: 15%; Population Membrane Permeable-Phenotype (%) [1]: 6%; Population Mitochondria Different-Phenotype (%) [1]: 5%; Population Mitotic Cells (%) [1]: 20%; Population Normal (%) [1]: 84%; Population Pyknosed Nuclei (%) [1]: 15%; Population Tubulin-Different-Phenotype (%) [1]: 9%; Total Cell Count [1]: 290; Population Apoptotic (%) [2]: 100%; Population Fragmented Nuclei (%) [2]: 62%; Population Healthy Nuclei (%) [2]: 36%; Population Hoechst High Intensity Objects (%) [2]: 33%; Population Membrane Permeable-Phenotype (%) [2]: 7%; Population Mitochondria Different-Phenotype (%) [2]: 7%; Population Mitotic Cells (%) [2]: 0%; Population Normal (%) [2]: 66%; Population Pyknosed Nuclei (%) [2]: 1%; Population Tubulin-Different-Phenotype (%) [2]: 25%; Total Cell Count [2]: 116; Population Apoptotic (%) [7]: 74%; Population Fragmented Nuclei (%) [7]: 53%; Population Healthy Nuclei (%) [7]: 6%; Population Hoechst High Intensity Objects (%) [7]: 7%; Population Mitochondria Different-Phenotype (%) [7]: 57%; Population Mitotic Cells (%) [7]: 25%; Population Normal (%) [7]: 92%; Population Pyknosed Nuclei (%) [7]: 40%; Population Tubulin-Different-Phenotype (%) [7]: 71%; Total Cell Count [7]: 126; Population Apoptotic (%) [8]: 90%; Population Fragmented Nuclei (%) [8]: 70%; Population Healthy Nuclei (%) [8]: 5%; Population Hoechst High Intensity Objects (%) [8]: 23%; Population Membrane Permeable-Phenotype (%) [8]: 0%; Population Mitochondria Different-Phenotype (%) [8]: 0%; Population Mitotic Cells (%) [8]: 10%; Population Normal (%) [8]: 76%; Population Pyknosed Nuclei (%) [8]: 25%; Population Tubulin-Different-Phenotype (%) [8]: 50%; Total Cell Count [8]: 52; Population Apoptotic (%) [3]: 80%; Population Fragmented Nuclei (%) [3]: 34%; Population Healthy Nuclei (%) [3]: 50%; Population Hoechst High Intensity Objects (%) [3]: 17%; Population Membrane Permeable-Phenotype (%) [3]: 5%; Population Mitochondria Different-Phenotype (%) [3]: 5%; Population Mitotic Cells (%) [3]: 20%; Population Normal (%) [3]: 82%; Population Pyknosed Nuclei (%) [3]: 14%; Population Tubulin-Different-Phenotype (%) [3]: 11%; Total Cell Count [3]: 285; Population Apoptotic (%) [4]: 0%; Population Fragmented Nuclei (%) [4]: 65%; Population Healthy Nuclei (%) [4]: 34%; Population Hoechst High Intensity Objects (%) [4]: 34%; Population Membrane Permeable-Phenotype (%) [4]: 20%; Population Mitochondria Different-Phenotype (%) [4]: 4%; Population Mitotic Cells (%) [4]: 0%; Population Normal (%) [4]: 65%; Population Pyknosed Nuclei (%) [4]: 0%; Population Tubulin-Different-Phenotype (%) [4]: 16%; Total Cell Count [4]: 111

From ChEMBL document CHEMBL4689842, “EUbOPEN Chemogenomics Library wave 1” (2021)
